Measured values published in ChEMBL document CHEMBL1909618, “Non-steroidal dissociated glucocorticoid agonists: indoles as A-ring mimetics and function-regulating pharmacophores” (Bioorg Med Chem Lett, 2011).
Calls of active or inactive are those of the source. The rule behind the calls is not given here.

Assays:
[1] = molecular target: T1, Glucocorticoid receptor (Homo sapiens) (UniProt P04150); assay: Agonist activity at glucocorticoid receptor in HFF assessed as inhibition of IL1-induced IL-6 production after 18 to 24 hrs relative to Dexamethasone; type: functional
T1 sequence (whole entry): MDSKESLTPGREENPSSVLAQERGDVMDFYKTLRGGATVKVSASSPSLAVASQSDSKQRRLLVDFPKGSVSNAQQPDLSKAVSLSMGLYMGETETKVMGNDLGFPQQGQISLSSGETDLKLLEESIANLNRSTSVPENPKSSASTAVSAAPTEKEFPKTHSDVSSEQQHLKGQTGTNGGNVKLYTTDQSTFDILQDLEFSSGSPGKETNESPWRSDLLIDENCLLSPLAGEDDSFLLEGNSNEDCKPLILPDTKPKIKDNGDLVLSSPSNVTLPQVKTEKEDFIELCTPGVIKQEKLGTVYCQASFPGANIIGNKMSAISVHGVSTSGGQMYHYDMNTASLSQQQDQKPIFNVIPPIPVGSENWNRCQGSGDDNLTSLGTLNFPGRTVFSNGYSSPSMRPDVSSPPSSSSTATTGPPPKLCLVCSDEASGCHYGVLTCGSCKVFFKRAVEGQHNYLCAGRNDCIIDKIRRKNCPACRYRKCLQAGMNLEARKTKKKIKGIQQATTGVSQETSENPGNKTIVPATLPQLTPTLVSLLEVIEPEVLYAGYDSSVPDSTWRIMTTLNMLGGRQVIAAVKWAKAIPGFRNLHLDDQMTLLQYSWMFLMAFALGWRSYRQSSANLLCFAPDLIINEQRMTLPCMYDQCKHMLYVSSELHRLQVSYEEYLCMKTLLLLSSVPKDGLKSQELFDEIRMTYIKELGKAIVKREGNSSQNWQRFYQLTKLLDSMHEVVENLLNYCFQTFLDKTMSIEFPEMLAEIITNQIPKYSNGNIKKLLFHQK
In short: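 Human foreskin fibroblasts stimulated with IL-1 (1 ng/mL) in the presence of test compound, incubated at 37 °C for 18–24 h. IL-6 in the culture medium was quantified by electrochemiluminescence, DELFIA or ELISA. IC50 and % maximal efficacy were reported.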

[2] = molecular target: T2, Glucocorticoid receptor (Homo sapiens, UniProt P04150); assay: Transactivation activity of glucocorticoid receptor in HFF assessed as induction of aromatase activity by measuring beta-estradiol activity after 18 to 24 hrs by ELISA
T2 sequence (P04150 whole entry): T1 sequence (whole entry)

[3] = molecular target: T1, Glucocorticoid receptor (Homo sapiens); assay: Transactivation activity of glucocorticoid receptor in HFF assessed as induction of aromatase activity by measuring beta-estradiol activity after 18 to 24 hrs by ELISA relative to Dexamethasone
[4] = molecular target: T2, Glucocorticoid receptor; assay: Agonist activity at glucocorticoid receptor in human HeLa cells transfected with luciferase gene linked to MMTV promoter assessed as luciferase transactivation activity; type: functional, cell-based
[5] = molecular target: T1, Glucocorticoid receptor (Homo sapiens); assay: Agonist activity at glucocorticoid receptor in human HeLa cells transfected with luciferase gene linked to MMTV promoter assessed as luciferase transactivation activity relative to Dexamethasone; type: functional, cell-based
In short: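 HeLa cells stably carrying an MMTV-luciferase construct were exposed to compound for 6 h at 37 °C, 5% CO2. Cells were then lysed and luminescence read with a Steady-Glo reagent. EC50 and % maximal efficacy were reported.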

[6] = molecular target: T2, Glucocorticoid receptor; assay: Displacement of tetramethylrhodamine-labeled Dexamethasone from human recombinant glucocorticoid receptor expressed in baculovirus infected insect cells by fluorescence polarization assay
[7] = molecular target: T3, Progesterone receptor (Homo sapiens, UniProt P06401); assay: Displacement of tetramethylrhodamine-labeled RU-486 from human recombinant progesterone receptor expressed in baculovirus infected insect cells by fluorescence polarization assay
T3 sequence (P06401 whole entry): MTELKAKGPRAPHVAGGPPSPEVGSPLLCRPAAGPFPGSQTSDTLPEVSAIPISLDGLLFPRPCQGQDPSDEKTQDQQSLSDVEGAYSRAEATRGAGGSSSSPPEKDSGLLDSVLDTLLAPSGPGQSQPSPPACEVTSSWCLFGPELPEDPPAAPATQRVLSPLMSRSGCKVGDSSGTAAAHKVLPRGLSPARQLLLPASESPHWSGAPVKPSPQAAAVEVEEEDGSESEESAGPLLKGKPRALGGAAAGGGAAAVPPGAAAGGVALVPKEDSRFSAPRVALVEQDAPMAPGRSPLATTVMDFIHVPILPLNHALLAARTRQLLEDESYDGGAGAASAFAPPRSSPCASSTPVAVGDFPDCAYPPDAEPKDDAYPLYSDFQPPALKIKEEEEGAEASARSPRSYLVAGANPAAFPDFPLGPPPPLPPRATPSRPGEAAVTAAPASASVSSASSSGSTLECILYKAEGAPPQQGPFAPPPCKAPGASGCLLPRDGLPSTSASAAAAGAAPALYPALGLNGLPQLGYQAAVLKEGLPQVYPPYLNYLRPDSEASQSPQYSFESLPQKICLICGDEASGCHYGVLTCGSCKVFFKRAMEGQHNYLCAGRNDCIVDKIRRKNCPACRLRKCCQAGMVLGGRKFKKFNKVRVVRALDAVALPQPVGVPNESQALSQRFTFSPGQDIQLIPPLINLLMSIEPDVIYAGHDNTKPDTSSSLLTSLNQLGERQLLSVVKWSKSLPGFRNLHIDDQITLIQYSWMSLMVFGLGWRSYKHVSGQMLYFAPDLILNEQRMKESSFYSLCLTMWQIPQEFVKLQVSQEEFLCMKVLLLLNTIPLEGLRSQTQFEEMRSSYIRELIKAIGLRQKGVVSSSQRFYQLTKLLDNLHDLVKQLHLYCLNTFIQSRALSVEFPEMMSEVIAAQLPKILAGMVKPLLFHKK
In short: (§1)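 Fluorescence polarization competition assays with recombinant human receptors in lysates of baculovirus-infected insect cells. Reactions contained 1% DMSO and ran 1 h at room temperature.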

[8] = molecular target: T4, Mineralocorticoid receptor (Homo sapiens, UniProt P08235); assay: Displacement of tetramethylrhodamine-labeled Dexamethasone from human recombinant mineralocorticoid receptor expressed in baculovirus infected insect cells by fluorescence polarization assay; in short: as §1
T4 sequence (P08235 whole entry): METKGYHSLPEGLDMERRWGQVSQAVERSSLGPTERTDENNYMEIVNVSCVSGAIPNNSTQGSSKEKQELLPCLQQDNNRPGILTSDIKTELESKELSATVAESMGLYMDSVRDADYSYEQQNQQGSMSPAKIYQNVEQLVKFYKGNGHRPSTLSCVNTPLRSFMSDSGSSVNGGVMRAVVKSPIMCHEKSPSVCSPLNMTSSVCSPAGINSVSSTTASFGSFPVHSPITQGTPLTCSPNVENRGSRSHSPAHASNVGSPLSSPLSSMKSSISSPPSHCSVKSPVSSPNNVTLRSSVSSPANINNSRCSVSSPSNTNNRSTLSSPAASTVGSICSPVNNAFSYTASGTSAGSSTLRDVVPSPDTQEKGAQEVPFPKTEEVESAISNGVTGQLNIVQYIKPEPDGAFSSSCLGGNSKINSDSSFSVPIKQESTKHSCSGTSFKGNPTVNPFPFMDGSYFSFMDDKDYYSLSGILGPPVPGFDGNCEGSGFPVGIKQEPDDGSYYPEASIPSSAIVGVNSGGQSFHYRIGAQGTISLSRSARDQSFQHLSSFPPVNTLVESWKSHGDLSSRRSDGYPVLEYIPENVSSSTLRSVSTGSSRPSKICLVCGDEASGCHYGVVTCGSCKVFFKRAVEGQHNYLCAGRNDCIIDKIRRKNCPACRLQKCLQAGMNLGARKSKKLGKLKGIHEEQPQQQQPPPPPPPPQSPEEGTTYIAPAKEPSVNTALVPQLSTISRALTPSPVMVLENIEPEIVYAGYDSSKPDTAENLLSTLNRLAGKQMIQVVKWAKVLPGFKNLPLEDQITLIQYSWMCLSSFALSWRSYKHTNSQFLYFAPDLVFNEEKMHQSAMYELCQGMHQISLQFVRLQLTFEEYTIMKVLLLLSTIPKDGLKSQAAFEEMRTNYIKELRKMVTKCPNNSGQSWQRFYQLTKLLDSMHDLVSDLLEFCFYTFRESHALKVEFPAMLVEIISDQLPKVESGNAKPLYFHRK

[9] = molecular target: T2, Glucocorticoid receptor; assay: Agonist activity at glucocorticoid receptor in HFF assessed as inhibition of IL1-induced IL-6 production after 18 to 24 hrs; type: functional
[10] = tested on: Mus musculus; assay: Antiinflammatory activity in mouse plasma assessed as inhibition of LPS-induced TNFalpha production at 10 mg/kg, po administered 1 hr before LPS challenge measured after 1 hr; type: functional
In short: (§2)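 Mice received compound orally in Cremophor RH 1 h before LPS challenge. Plasma TNF-α was measured 1 h after challenge. n = 8 per group; doses were 3 and 10 mg/kg.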

[11] = tested on: Mus musculus; assay: Antiinflammatory activity in po dosed mouse plasma assessed as inhibition of LPS-induced TNFalpha production administered 1 hr before LPS challenge measured after 1 hr; type: functional; in short: as §2
[12] = organism: Homo sapiens; assay: Selectivity ratio of IC50 for human recombinant glucocorticoid receptor to IC50 for human recombinant progesterone receptor
[13] = organism: Homo sapiens; assay: Selectivity ratio of IC50 for human recombinant glucocorticoid receptor to IC50 for human recombinant mineralocorticoid receptor
[14] = tested on: Mus musculus; assay: Antiinflammatory activity in mouse plasma assessed as inhibition of LPS-induced TNFalpha production at 3 mg/kg, po administered 1 hr before LPS challenge measured after 1 hr; type: functional; in short: as §2

Compound	Efficacy [1]	EC50 ([2]; read-out: EC50)	Efficacy [3]	EC50 [4]	Efficacy [5]	IC50 [6]	IC50 [7]	IC50 [8]	IC50 [9]	inhibition in vivo at 10 mg/kg [10]	ED50 [11]	Ratio IC50 [12]	EC50 [2]	Ratio IC50 [13]	inhibition [14]	inhibition in vivo at 3 mg/kg [14]
COc1ccc(F)cc1C(C)(C)C[C@@](O)(Cc1cc2cc(C#N)ccc2[nH]1)C(F)(F)F	90%	6 nM	71%	36 nM	10%	1 nM	155 nM	45 nM	3 nM							
CC(C)(C[C@@](O)(Cc1cc2ccccc2[nH]1)C(F)(F)F)c1cc(Br)cc2c1OCC2										61%	< 10 mg/kg					
COc1ccc(F)cc1C(C)(C)CC(O)(Cc1cc2c(C#N)cccc2[nH]1)C(F)(F)F (racemic)	91%	21 nM	91%			5 nM	440 nM	225 nM	8 nM			90				
CCc1cccc2[nH]c(CC(O)(CC(C)(C)c3cc(F)ccc3OC)C(F)(F)F)cc12 (racemic)	90%		49%			28 nM	1000 nM	790 nM	88 nM			30	Not Active			
COc1ccc(F)cc1C(C)(C)CC(O)(Cc1cc2cc(C#N)ccc2[nH]1)C(F)(F)F (racemic)	89%	28 nM	81%			8 nM	815 nM	415 nM	11 nM			100		50		
COc1ccc(F)cc1C(C)(C)CC(O)(Cc1cc2ccc(C#N)cc2[nH]1)C(F)(F)F (racemic)	91%	113 nM	98%			14 nM	395 nM	435 nM	14 nM			30		30		
CC(C)(CC(O)(Cc1cc2ccccc2[nH]1)C(F)(F)F)c1cc(C#N)cc2c1OCC2 (racemic)	65%	356 nM	55%			15 nM	710 nM	405 nM	104 nM			50				
CC(C)(CC(O)(Cc1cc2ccccc2[nH]1)C(F)(F)F)c1cc(S(C)(=O)=O)cc2c1OCC2 (racemic)	84%			> 2000 nM	20%	6 nM	> 2000 nM	610 nM	100 nM			> 300		100		
CC(C)(CC(O)(Cc1cc2cc(C#N)ccc2[nH]1)C(F)(F)F)c1cc(S(C)(=O)=O)cc2c1OCC2 (racemic)	85%	80 nM	63%	> 2000 nM	4%	5 nM	> 2000 nM	1450 nM	49 nM	77%	< 10 mg/kg				inactive	
CC(C)(CC(O)(Cc1cc2ccc(C#N)cc2[nH]1)C(F)(F)F)c1cc(S(C)(=O)=O)cc2c1OCC2 (racemic)	89%	125 nM	98%	> 2000 nM	10%	5 nM	> 2000 nM	430 nM	39 nM	66%	< 10 mg/kg					66%
